Results taken from ChEMBL document CHEMBL5154945, “Discovery and Optimization of Pyrrolopyrimidine Derivatives as Selective Disruptors of the Perinucleolar Compartment, a Marker of Tumor Progression toward Metastasis” (J Med Chem, 2022).
Values joined by “and” are separate entries in the source; they are usually repeats but may differ in a detail not shown here. Identical values can stand only once. Active and inactive are the calls of the source. No cut-off for these calls is given here.

Tests used:
PC-3M = experiment: Antiproliferative activity against human PC-3M cells expressing PTB/GFP fusion protein assessed as disruption of RNA synthesis marker NOPP140 at 1 uM measured after 1 hr by DAPI staining based immunofluorescence microscopy; format: functional, cell-based
Procedure, shortened: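 50,000 PC3M cells on chamber slides were treated with 1 μM compound for 1 h at 37 °C, then fixed in 4% paraformaldehyde for 15 min, permeabilized with 0.3% Triton X-100 and blocked in 3% BSA. Primary antibodies were anti-RPA194 (1:200) and anti-NOPP140 (1:100), overnight at 4 °C, followed by secondary antibodies and DAPI mounting. Confocal images at 63×, three images of about 200 cells per group; counts of bright objects were normalized to DAPI-stained nuclei.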

[1] = Kinetic solubility of compound
CCRF-CEM = experiment: Anticancer activity against human CCRF-CEM cells assessed as cell growth inhibition; format: functional, cell-based; details: dose 1-100 µM, DDE = dose-dependent effect
MOLT-4 = experiment: Anticancer activity against human MOLT-4 cells assessed as cell growth inhibition; format: functional, cell-based; details: dose 1-100 µM, DDE = dose-dependent effect
HCC 2998 = experiment: Anticancer activity against human HCC 2998 cells assessed as cell growth inhibition; format: functional, cell-based; details: dose 1-100 µM, DDE = dose-dependent effect
[2] = molecular target: 5-hydroxytryptamine receptor 1E (Homo sapiens) (UniProt P28566); experiment: Binding affinity to 5-HT1E receptor (unknown origin) at 10000 nM by radioligand displacement assay relative to control
[3] = molecular target: Alpha-2A adrenergic receptor (Homo sapiens) (UniProt P08913); experiment: Binding affinity to alpha2A receptor (unknown origin) at 10000 nM by radioligand displacement assay relative to control
[4] = mouse, in vivo, ip, 50 mg/kg, 48 h

Sequence of Alpha-2A adrenergic receptor (Homo sapiens) (P08913 whole entry): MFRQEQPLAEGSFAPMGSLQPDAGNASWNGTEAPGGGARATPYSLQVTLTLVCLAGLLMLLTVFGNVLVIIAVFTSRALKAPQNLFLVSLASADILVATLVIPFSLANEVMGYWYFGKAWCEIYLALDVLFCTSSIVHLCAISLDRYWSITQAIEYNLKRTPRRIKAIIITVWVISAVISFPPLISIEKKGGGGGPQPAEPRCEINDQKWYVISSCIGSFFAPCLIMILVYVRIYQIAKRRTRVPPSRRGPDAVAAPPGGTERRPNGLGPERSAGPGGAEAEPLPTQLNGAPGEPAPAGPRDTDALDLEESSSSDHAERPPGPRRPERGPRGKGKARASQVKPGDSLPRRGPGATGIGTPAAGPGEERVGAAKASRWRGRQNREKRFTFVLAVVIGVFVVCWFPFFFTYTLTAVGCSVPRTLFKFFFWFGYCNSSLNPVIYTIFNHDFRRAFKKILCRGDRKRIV
Sequence of 5-hydroxytryptamine receptor 1E (Homo sapiens) (P28566 whole entry): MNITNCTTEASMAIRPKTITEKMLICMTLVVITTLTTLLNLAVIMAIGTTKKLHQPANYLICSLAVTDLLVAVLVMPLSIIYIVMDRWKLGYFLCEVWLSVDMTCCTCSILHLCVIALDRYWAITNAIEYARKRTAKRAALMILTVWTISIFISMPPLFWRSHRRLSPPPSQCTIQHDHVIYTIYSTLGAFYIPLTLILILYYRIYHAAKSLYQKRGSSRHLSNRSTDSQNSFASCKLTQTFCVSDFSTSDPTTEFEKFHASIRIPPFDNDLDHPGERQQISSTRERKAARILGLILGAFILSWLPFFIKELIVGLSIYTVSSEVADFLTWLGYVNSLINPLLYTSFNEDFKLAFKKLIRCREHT

SMILES: N=c1c2c(-c3ccccc3)c(-c3ccccc3)n(Cc3ccccc3)c2ncn1[C@H]1CC[C@H](O)CC1 [ML-246]
- Activity (PC-3M): Active
- solubility kinetic [1]: > 99 µM and > 47 µg/mL
- Activity (CCRF-CEM): Dde
- Activity (MOLT-4): Dde
- Activity (HCC 2998): Dde
- Activity [2]: < 50%
- Activity [3]: < 50%
- AUC [4]: 231.77 µM·h
